Among the data in ChEMBL document CHEMBL1125281, “Identification and synthesis of a receptor binding site of human anaphylatoxin C5a” (J Med Chem, 1991) are Ki values, retold here.

Where a SMILES comes first, the peptide text is derived from it. Bridges are numbered along the chain shown (N, C = ends). The star is where a group is joined. Acm = CC(=O)NC*

Assay [1] concerns the target T1, C5a anaphylatoxin chemotactic receptor 1 (Homo sapiens, UniProt P21730).
T1 sequence (P21730 whole entry): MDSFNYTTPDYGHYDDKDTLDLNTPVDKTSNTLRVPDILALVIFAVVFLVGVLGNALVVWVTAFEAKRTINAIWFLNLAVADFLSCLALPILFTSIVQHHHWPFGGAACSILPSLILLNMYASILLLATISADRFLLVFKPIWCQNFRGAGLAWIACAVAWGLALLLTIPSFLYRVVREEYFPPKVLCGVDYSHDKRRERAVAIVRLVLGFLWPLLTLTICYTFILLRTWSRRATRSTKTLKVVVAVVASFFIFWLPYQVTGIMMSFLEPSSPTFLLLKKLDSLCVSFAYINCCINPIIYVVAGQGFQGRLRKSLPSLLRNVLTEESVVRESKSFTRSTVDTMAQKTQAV
Put plainly: Inhibition of [125I]C5a binding to anaphylatoxin chemotactic receptor of PMNL cells. The format is cell-based. The essentials: (§1)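 Intact human PMNL isolated from peripheral blood by one-step density centrifugation. Cells incubated 20 min at 23 °C with [125I]C5a (1 × 10⁻⁹ M), test peptide and protease inhibitors. Cells separated from free ligand by centrifugation through silicone oil at 10000g; pellet γ counts read.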

The target of assay [2] is T1, C5a anaphylatoxin chemotactic receptor 1. Put plainly: Inhibition of [125I]C5a binding to anaphylatoxin chemotactic receptor of PMNL membranes.
Assay [3] shares this target. The assay is described as follows: Inhibition of [125I]C5a binding to C5a anaphylatoxin chemotactic receptor in PMNL intact cells; inactive. The format is cell-based. Put shortly:
as §1

Turning to `CC(=O)N[C@@H](C)C(=O)N[C@@H](C)C(=O)N[C@@H](CCCCN)C(=O)N[C@@H](Cc1ccc(O)cc1)C(=O)N[C@@H](CCCCN)C(=O)N[C@@H](Cc1c[nH]cn1)C(=O)N[C@@H](CO)C(=O)N[C@H](C(=O)N[C@H](C(=O)N[C@@H](CCCCN)C(=O)N[C@@H](CCCCN)C(=O)O)C(C)C)C(C)C` (Ac-AAKYKHSVVKK-OH), the Ki entry in assay [1] and in assay [2] was “Not Active” throughout.
For `CSCC[C@H](NC(=O)[C@H](CC(=O)O)NC(=O)[C@H](CCCCN)NC(=O)[C@H](Cc1c[nH]cn1)NC(C)=O)C(=O)N[C@@H](CCC(N)=O)C(=O)N[C@@H](CC(C)C)C(=O)NCC(=O)N[C@@H](CCCN=C(N)N)C(=O)O` (Ac-HKDMQLGR-OH), in assay [3], the Ki entry is recorded as “Not Active”.
Consider `CC[C@H](C)[C@H](NC(=O)[C@H](CC(N)=O)NC(=O)[C@H](C)NC(=O)[C@H](CCCN=C(N)N)NC(=O)[C@H](CC(C)C)NC(=O)[C@H](CCC(N)=O)NC(=O)[C@H](CO)NC(=O)[C@H](C)NC(=O)[C@@H](NC(=O)[C@@H](NC(=O)[C@H](CCSC)NC(C)=O)C(C)C)C(C)C)C(=O)N[C@@H](CO)C(=O)N[C@@H](Cc1c[nH]cn1)C(=O)N[C@@H](CCCCN)C(=O)N[C@@H](CC(=O)O)C(=O)N[C@@H](CCSC)C(=O)N[C@@H](CCC(N)=O)C(=O)N[C@@H](CC(C)C)C(=O)NCC(=O)N[C@@H](CCCN=C(N)N)C(=O)O` (Ac-MVVASQLRANISHKDMQLGR-OH), for which the Ki result in assay [1] was “Not Active”.
Consider `CC[C@H](C)[C@H](NC(=O)[C@H](CCCNC(=N)N)NC(=O)[C@H](C)NC(=O)[C@H](C)NC(=O)[C@H](CCCNC(=N)N)NC(=O)[C@H](CCC(N)=O)NC(=O)[C@H](CCC(=O)O)NC(=O)[C@H](CSCNC(C)=O)NC(=O)[C@@H](NC(C)=O)[C@@H](C)O)C(=O)N[C@@H](CO)C(=O)N[C@@H](CC(C)C)C(=O)O` (Ac-TC(Acm)EQRAARISL-OH), for which the Ki entry in assay [1] and in assay [2] was “Not Active” in each case.
As for `CC(C)C[C@H](NC(=O)[C@H](CCC(N)=O)NC(=O)[C@H](CO)NC(=O)[C@H](C)NC(=O)[C@@H](NC(=O)[C@@H](NC(=O)[C@H](C)N)C(C)C)C(C)C)C(=O)N[C@@H](CCCN=C(N)N)C(=O)O` (H-AVVASQLR-OH), the Ki entry in assay [1] and in assay [2] was “Not Active” each time.
Regarding `CC[C@H](C)[C@H](NC(=O)[C@H](CCCN=C(N)N)NC(=O)[C@H](C)NC(=O)[C@@H](N)CSCNC(C)=O)C(=O)N[C@@H](CO)C(=O)N[C@@H](CC(C)C)C(=O)NCC(=O)N1CCC[C@H]1C(=O)N[C@@H](CCCN=C(N)N)C(=O)N[C@@H](CCSC)C(=O)N[C@@H](CSCNC(C)=O)C(=O)N[C@@H](CCCCN)C(=O)O` (H-C(Acm)ARISLGPRMC(Acm)K-OH), the Ki entry in assay [1] and in assay [2] was “Not Active” in each case.
In the case of `CC(C)[C@@H]1NC(=O)[C@H](CO)NC(=O)[C@H](Cc2c[nH]cn2)NC(=O)[C@H](CCCCN)NC(=O)[C@H](Cc2ccc(O)cc2)NC(=O)[C@H](CCCCN)NC(=O)[C@H](C)NC(=O)[C@@H](N)CSSC[C@@H](C(=O)O)NC(=O)[C@H](C(C)C)NC1=O` (H-CAKYKHSVVC-OH; disulfide 1-10), the Ki result in assay [1] and in assay [2] was “Not Active” each time.
Turning to `CC(C)[C@H](NC(=O)[C@H](C)NC(=O)[C@H](C)NC(=O)CNC(=O)[C@H](CC(=O)O)NC(=O)[C@H](Cc1ccc(O)cc1)NC(=O)[C@H](C)NC(=O)[C@H](C)NC(=O)[C@H](CCCCN)NC(=O)[C@H](CCCCN)NC(=O)[C@@H](NC(=O)[C@@H](NC(=O)[C@H](CO)NC(=O)[C@@H](N)Cc1c[nH]cn1)C(C)C)C(C)C)C(=O)N[C@@H](CC(N)=O)C(=O)N[C@@H](CC(N)=O)C(=O)N[C@@H](CC(=O)O)C(=O)N[C@@H](CCC(=O)O)C(=O)O` (H-HSVVKKAAYDGAAVNNDE-OH), the Ki entry in assay [1] and in assay [2] was “Not Active” in each case.
In the case of `CC(C)[C@H](NC(=O)[C@H](CO)NC(=O)[C@H](Cc1c[nH]cn1)NC(=O)[C@@H](N)CCCCN)C(=O)N[C@H](C(=O)N[C@@H](CCCCN)C(=O)N[C@@H](CCCCN)C(=O)O)C(C)C` (H-KHSVVKK-OH), the Ki result in assay [1] and in assay [2] was “Not Active” throughout.
As to `CC[C@H](C)[C@H](NC(=O)[C@H](CC(N)=O)NC(=O)[C@H](C)NC(=O)[C@H](CCCN=C(N)N)NC(=O)[C@H](CC(C)C)NC(=O)[C@H](CCC(N)=O)NC(=O)[C@@H](N)CO)C(=O)N[C@@H](CO)C(=O)N[C@@H](Cc1c[nH]cn1)C(=O)N[C@@H](CCCCN)C(=O)N[C@@H](CC(=O)O)C(=O)N[C@@H](CCSC)C(=O)N[C@@H](CCC(N)=O)C(=O)N[C@@H](CC(C)C)C(=O)NCC(=O)N[C@@H](CCCN=C(N)N)C(=O)O` (H-SQLRANISHKDMQLGR-OH), the Ki entry in assay [1] is “Not Active”.
On to `CC(=O)NCSC[C@H](NC(=O)[C@H](C)NC(=O)[C@H](CCCCN)NC(=O)[C@H](CCCCN)NC(=O)[C@@H](NC(=O)[C@@H](NC(=O)[C@@H](N)CO)C(C)C)C(C)C)C(=O)N[C@@H](Cc1ccc(O)cc1)C(=O)N[C@@H](CC(=O)O)C(=O)NCC(=O)N[C@@H](C)C(=O)O` (H-SVVKKAC(Acm)YDGA-OH), for which the Ki result in assay [1] and in assay [2] was “Not Active” each time.
As to `CC[C@H](C)[C@@H]1NC(=O)[C@H](CCC(=O)O)NC(=O)[C@H](CCC(=O)O)NC(=O)[C@@H](NC(=O)[C@H](CCCCN)NC(=O)[C@H](CCCCN)NC(=O)[C@H](CCC(N)=O)NC(=O)[C@H](CC(C)C)NC(=O)[C@@H](N)[C@@H](C)O)CSSC[C@@H](C(=O)N[C@@H](Cc2ccc(O)cc2)C(=O)N[C@@H](CC(=O)O)C(=O)NCC(=O)N[C@@H](C)C(=O)O)NC(=O)[C@H](C)NC(=O)[C@H](CCCCN)NC(=O)[C@H](CCCCN)NC(=O)[C@H](C(C)C)NC(=O)[C@H](C(C)C)NC(=O)[C@H](CO)NC(=O)[C@H](Cc2c[nH]cn2)NC(=O)[C@H](CCCCN)NC(=O)[C@H](Cc2ccc(O)cc2)NC(=O)[C@H](CCCCN)NC(=O)[C@H](C)NC(=O)[C@H](C)NC1=O` (H-TLQKKCEEIAAKYKHSVVKKACYDGA-OH; disulfide 6-22), the Ki entry in assay [1] and in assay [2] was “Not Active” throughout.
Turning to `CC[C@H](C)[C@H](NC(=O)[C@H](CCC(=O)O)NC(=O)[C@H](CCC(=O)O)NC(=O)[C@@H](NC(=O)[C@H](CCCCN)NC(=O)[C@H](CCCCN)NC(=O)[C@H](CCC(N)=O)NC(=O)[C@H](CC(C)C)NC(=O)[C@@H](N)[C@@H](C)O)[C@@H](C)CC)C(=O)N[C@@H](C)C(=O)N[C@@H](C)C(=O)N[C@@H](CCCCN)C(=O)N[C@@H](Cc1ccc(O)cc1)C(=O)N[C@@H](CCCCN)C(=O)O` (H-TLQKKIEEIAAKYK-OH), the Ki entry in assay [1] and in assay [2] was “Not Active” in each case.
As for `CC[C@H](C)[C@H](N)C(=O)N[C@@H](CO)C(=O)N[C@@H](Cc1c[nH]cn1)C(=O)N[C@@H](CCCCN)C(=O)N[C@@H](CC(=O)O)C(=O)N[C@@H](CCSC)C(=O)N[C@@H](CCC(N)=O)C(=O)N[C@@H](CC(C)C)C(=O)NCC(=O)N[C@@H](CCCN=C(N)N)C(=O)O` [ISHKDMQLGR] (H-ISHKDMQLGR-OH), the Ki entry in assay [3] is listed as “Not Active”.
